# Source: ChEMBL document CHEMBL1124915, “Inhibitors of human renin. Cyclic peptide analogues containing a D-Phe-Lys-D-Trp sequence” (J Med Chem, 1990)
# Target: T1, Renin (Homo sapiens, UniProt P00797)
# T1 sequence (P00797 whole entry): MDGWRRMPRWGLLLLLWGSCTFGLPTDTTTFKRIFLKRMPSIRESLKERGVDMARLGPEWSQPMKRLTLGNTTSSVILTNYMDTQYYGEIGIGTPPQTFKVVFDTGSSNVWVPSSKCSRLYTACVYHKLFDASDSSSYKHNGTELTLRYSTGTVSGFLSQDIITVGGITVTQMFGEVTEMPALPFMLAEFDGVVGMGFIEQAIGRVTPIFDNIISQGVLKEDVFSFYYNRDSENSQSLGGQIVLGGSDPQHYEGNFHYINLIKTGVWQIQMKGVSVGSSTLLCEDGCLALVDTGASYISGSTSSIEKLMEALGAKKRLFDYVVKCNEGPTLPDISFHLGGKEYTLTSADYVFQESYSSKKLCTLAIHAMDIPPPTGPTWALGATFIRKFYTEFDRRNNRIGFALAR
# Assay: Inhibition of human renin
row,IC50 [nM],SMILES
1,2300,CC(C)CCNC(=O)C(Cc1c[nH]c2ccccc12)NC(=O)[C@H](CCCCN)N1C(=O)COCC(=O)N[C@@H](Cc2ccccc2)C1=O (stereo in doubt)
2,31000,COC(=O)[C@H](CC(C)C)NC(=O)C(Cc1c[nH]c2ccccc12)NC(=O)[C@H](CCCCN)NC(=O)[C@H](Cc1ccccc1)NC(=O)OCc1ccccc1 (stereo in doubt)
3,1500,CC(C)CCNC(=O)C(Cc1c[nH]c2ccccc12)NC(=O)[C@H](CCCCN)N1C(=O)C(c2ccccc2)CCC(=O)N[C@@H](Cc2ccccc2)C1=O (stereo in doubt)
4,240,CC(C)CC(C)CNC(=O)C(Cc1c[nH]c2ccccc12)NC(=O)[C@H](CCCCN)N1C(=O)CC(C)CC(=O)N[C@@H](Cc2ccccc2)C1=O (stereo in doubt)
5,3200,COC(=O)[C@H](CC(C)C)NC(=O)C(Cc1c[nH]c2ccccc12)NC(=O)[C@H](CCCCN)N1C(=O)CC[C@H](NC(=O)OCc2ccccc2)C(=O)N[C@@H](Cc2ccccc2)C1=O (stereo in doubt)
6,40000,COC(=O)[C@H](CC(C)C)NC(=O)C(Cc1c[nH]c2ccccc12)NC(=O)[C@H](CSCNC(C)=O)NC(=O)[C@H](Cc1ccccc1)NC(=O)OC(C)(C)C (stereo in doubt)
7,750,CC(C)CCNC(=O)C(Cc1c[nH]c2ccccc12)NC(=O)[C@H](CCCCN)N1C(=O)CN[C@@H](Cc2ccccc2)C(=O)N[C@@H](Cc2ccccc2)C1=O (stereo in doubt)
8,1400,CCC(C)CNC(=O)C(Cc1c[nH]c2ccccc12)NC(=O)[C@H](CCCCN)N1C(=O)[C@H](Cc2ccccc2)NC(=O)CCC(C)(C)C1=O (stereo in doubt)
9,2740,CC(C)CCNC(=O)C(Cc1c[nH]c2ccccc12)NC(=O)[C@H](CCCCN)N1C(=O)CN[C@H](Cc2ccccc2)C(=O)N[C@@H](Cc2ccccc2)C1=O (stereo in doubt)

# Target: T2, Renin (Homo sapiens) (UniProt P00797)
# T2 sequence (whole entry): T1 sequence (P00797 whole entry)
# Assay: Percent inhibition against human renin at the concentration of 10 uM
row,inhibition [%],SMILES
1,53,CC(C)CCNC(=O)C(Cc1c[nH]c2ccccc12)NC(=O)[C@H](CCCCN)N1C(=O)CCC(=O)N[C@@H](Cc2ccccc2)C1=O (stereo in doubt)
2,58,CC[C@@H](C)[C@@H]1NCC(=O)N[C@@H](Cc2ccccc2)C(=O)N([C@@H](CCCCN)C(=O)NC(Cc2c[nH]c3ccccc23)C(=O)NCCC(C)C)C1=O (stereo in doubt)
3,45,CC[C@H](C)[C@@H]1NCC(=O)N([C@@H](CCCCN)C(=O)NC(Cc2c[nH]c3ccccc23)C(=O)NCCC(C)C)C(=O)[C@H](Cc2ccccc2)NC1=O (stereo in doubt)

# Target: T2, Renin (Homo sapiens)
# Assay: Percent inhibition against human renin at the concentration of 100 uM
# Procedure, shortened: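 Each compound was tested twice at 100 µM against partially purified human renal renin with human plasma angiotensinogen in pH 7.0 phosphate buffer with protease inhibitors and 1% DMSO, for 120 min at 30 °C. Angiotensin I generation was quantified by radioimmunoassay and expressed as percent inhibition of the vehicle control rate.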
row,inhibition [%],SMILES
1,52,CC(C)CCNC(=O)C(Cc1c[nH]c2ccccc12)NC(=O)[C@H](CCCCN)N1C(=O)[C@H](Cc2ccccc2)NCC(=O)N[C@@H](Cc2ccccc2)C1=O (stereo in doubt)
2,88,CC(C)CCNC(=O)C(Cc1c[nH]c2ccccc12)NC(=O)[C@H](CCCCN)N1C(=O)CN[C@H](CC(C)C)C(=O)N[C@@H](Cc2ccccc2)C1=O (stereo in doubt)
3,63,CCC(C)CNC(=O)C(Cc1c[nH]c2ccccc12)NC(=O)[C@H](CCCCN)N1C(=O)CC(C)(C)CC(=O)N[C@@H](Cc2ccccc2)C1=O (stereo in doubt)
4,57,CC(C)CCNC(=O)C(Cc1c[nH]c2ccccc12)NC(=O)[C@H](CCCCN)N1C(=O)[C@H](Cc2ccccc2)NC(=O)CN[C@H](Cc2ccccc2)C1=O (stereo in doubt)
5,66,CC(C)CCNC(=O)C(Cc1c[nH]c2ccccc12)NC(=O)[C@H](CCCCN)N1C(=O)CSCC(=O)N[C@@H](Cc2ccccc2)C1=O (stereo in doubt)
6,84,CC[C@H](C)[C@@H]1NCC(=O)N([C@@H](CCCCN)C(=O)NC(Cc2c[nH]c3ccccc23)C(=O)NCCC(C)C)C(=O)[C@H](Cc2ccccc2)NC1=O (stereo in doubt)

# Target: T2, Renin (Homo sapiens)
# Assay: Percent inhibition against human renin at the concentration of 1 uM
row,inhibition [%],SMILES
1,10,CC(C)CCNC(=O)C(Cc1c[nH]c2ccccc12)NC(=O)[C@H](CCCCN)N1C(=O)CN[C@H](CC(C)C)C(=O)N[C@@H](Cc2ccccc2)C1=O (stereo in doubt)
